According to ChEMBL document CHEMBL4261600 (Eur J Med Chem, 2018):
Calls of active or inactive are those of the source.

Tests used:
[1] = biological target: Myotonin-protein kinase (Homo sapiens) (UniProt Q09013); test: Binding affinity to wild-type human partial length DMPK (V47 to V415 residues) expressed in bacterial expression system assessed as remaining unbound target protein level at 1000 nM by Kinomescan method relative to control
[2] = biological target: Serine/threonine-protein kinase BRSK2 (Homo sapiens) (UniProt Q8IWQ3); test: Binding affinity to wild-type human full length BRSK2 (M1 to L674 residues) expressed in bacterial expression system assessed as remaining unbound target protein level at 1000 nM by Kinomescan method relative to control
Serine/threonine-protein kinase BRSK2 (Homo sapiens), sequence (Q8IWQ3 whole entry, the tested form may be a part): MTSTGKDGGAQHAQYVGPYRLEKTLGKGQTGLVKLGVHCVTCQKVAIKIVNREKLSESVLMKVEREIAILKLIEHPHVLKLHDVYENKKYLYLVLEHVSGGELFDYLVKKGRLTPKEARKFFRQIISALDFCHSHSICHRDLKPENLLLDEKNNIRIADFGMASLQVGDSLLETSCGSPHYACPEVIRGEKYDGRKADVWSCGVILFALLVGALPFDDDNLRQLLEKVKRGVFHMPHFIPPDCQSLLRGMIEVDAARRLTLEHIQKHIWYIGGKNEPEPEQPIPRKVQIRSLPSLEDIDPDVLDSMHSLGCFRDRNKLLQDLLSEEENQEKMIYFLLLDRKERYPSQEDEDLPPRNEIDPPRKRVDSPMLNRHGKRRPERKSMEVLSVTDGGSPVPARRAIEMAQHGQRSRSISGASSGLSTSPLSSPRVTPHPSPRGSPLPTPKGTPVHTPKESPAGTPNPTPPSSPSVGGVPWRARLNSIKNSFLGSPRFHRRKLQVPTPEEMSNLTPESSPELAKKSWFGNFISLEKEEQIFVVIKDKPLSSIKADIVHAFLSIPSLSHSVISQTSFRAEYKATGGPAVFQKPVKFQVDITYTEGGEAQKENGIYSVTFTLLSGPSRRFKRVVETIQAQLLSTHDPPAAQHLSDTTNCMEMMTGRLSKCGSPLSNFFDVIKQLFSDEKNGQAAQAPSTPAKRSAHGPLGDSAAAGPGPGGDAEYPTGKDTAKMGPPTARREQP
How it was run: (§1)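 Single-point competition binding screen across a panel of 468 kinases and mutants, with the inhibitor at 1 μM. Binding is read out as percent of a DMSO control, and targets below 1 percent control were classed as strong binders.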

[3] = biological target: STE20/SPS1-related proline-alanine-rich protein kinase (Homo sapiens) (UniProt Q9UEW8); test: Binding affinity to wild-type human partial length STK39 (P43 to I357 residues) expressed in mammalian expression system assessed as remaining unbound target protein level at 1000 nM by Kinomescan method relative to control
[4] = biological target: CDK2/Cyclin A2 (Homo sapiens, UniProt P24941); test: Inhibition of recombinant full length His-tagged human CDK2/CyclinA expressed in baculovirus expression system
[5] = biological target: Bone morphogenetic protein receptor type-1A (Homo sapiens) (UniProt P36894); test: Binding affinity to wild-type human partial length BMPR1A (Q214 to I532 residues) expressed in bacterial expression system assessed as remaining unbound target protein level at 1000 nM by Kinomescan method relative to control
Bone morphogenetic protein receptor type-1A (Homo sapiens), sequence (P36894 whole entry, the tested form may be a part): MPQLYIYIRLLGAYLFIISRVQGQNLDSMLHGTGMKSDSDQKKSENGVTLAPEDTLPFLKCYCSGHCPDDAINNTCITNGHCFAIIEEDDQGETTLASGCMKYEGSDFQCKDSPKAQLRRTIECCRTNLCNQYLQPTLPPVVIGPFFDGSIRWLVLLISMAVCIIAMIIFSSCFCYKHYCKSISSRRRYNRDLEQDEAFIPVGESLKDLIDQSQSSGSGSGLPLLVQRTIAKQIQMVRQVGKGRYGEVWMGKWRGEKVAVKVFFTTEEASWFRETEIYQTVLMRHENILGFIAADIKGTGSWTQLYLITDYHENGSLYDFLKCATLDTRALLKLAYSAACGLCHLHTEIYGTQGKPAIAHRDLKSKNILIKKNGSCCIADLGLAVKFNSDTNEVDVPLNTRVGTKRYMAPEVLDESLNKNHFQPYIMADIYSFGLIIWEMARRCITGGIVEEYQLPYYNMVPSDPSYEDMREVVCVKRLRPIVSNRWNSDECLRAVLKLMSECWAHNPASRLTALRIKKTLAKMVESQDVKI
How it was run: (§2)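 Profiled in a KINOMEscan binding panel with the inhibitor at a single concentration of 1 μM. Binding to each kinase was read out as percent of control, relative to a DMSO control. Strong binders were defined as those with a percent control value below 1.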

[6] = species: Homo sapiens; test: Induction of apoptosis in human MEC1 cells assessed as decrease in XIAP level up to 3 uM after 2 hrs by immunoblotting analysis; type: functional, cell-based
[7] = biological target: Serine/threonine-protein kinase MAK (Homo sapiens) (UniProt P20794); test: Binding affinity to wild-type human partial length MAK (M1 to P314 residues) expressed in bacterial expression system assessed as remaining unbound target protein level at 1000 nM by Kinomescan method relative to control
[8] = biological target: Mitogen-activated protein kinase kinase kinase kinase 5 (Homo sapiens) (UniProt Q9Y4K4); test: Binding affinity to wild-type human partial length MAP4K5 (M1 to P297 residues) expressed in bacterial expression system assessed as remaining unbound target protein level at 1000 nM by Kinomescan method relative to control
How it was run: (§3)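 KINOMEscan binding panel of 468 kinases/mutants. Inhibitor was tested at a single concentration of 1 μM. Binding is reported as percent of control, defined relative to a DMSO control.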

[9] = biological target: Death-associated protein kinase 3 (Homo sapiens) (UniProt O43293); test: Binding affinity to wild-type human partial length DAPK3 (M1 to A277 residues) expressed in bacterial expression system assessed as remaining unbound target protein level at 1000 nM by Kinomescan method relative to control; how it was run: as §3
[10] = tested on: Epidermal growth factor receptor (Homo sapiens), P00533 [T790M]; test: Binding affinity to human partial length EGFR T790M mutant (R669 to G1022 residues) expressed in mammalian expression system assessed as remaining unbound target protein level at 1000 nM by Kinomescan method relative to control
How it was run: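 KINOMEscan competition-binding profiling across the panel of 468 kinases and mutants, with inhibitor tested at 1 μM. Binding is expressed as percent of control, with DMSO as the reference control.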

[11] = biological target: Eukaryotic translation initiation factor 2-alpha kinase 1 (Homo sapiens) (UniProt Q9BQI3); test: Binding affinity to wild-type human partial length EIF2AK1 (Q147 to E603 residues) expressed in mammalian expression system assessed as remaining unbound target protein level at 1000 nM by Kinomescan method relative to control
Eukaryotic translation initiation factor 2-alpha kinase 1 (Homo sapiens), sequence (Q9BQI3 whole entry, the tested form may be a part): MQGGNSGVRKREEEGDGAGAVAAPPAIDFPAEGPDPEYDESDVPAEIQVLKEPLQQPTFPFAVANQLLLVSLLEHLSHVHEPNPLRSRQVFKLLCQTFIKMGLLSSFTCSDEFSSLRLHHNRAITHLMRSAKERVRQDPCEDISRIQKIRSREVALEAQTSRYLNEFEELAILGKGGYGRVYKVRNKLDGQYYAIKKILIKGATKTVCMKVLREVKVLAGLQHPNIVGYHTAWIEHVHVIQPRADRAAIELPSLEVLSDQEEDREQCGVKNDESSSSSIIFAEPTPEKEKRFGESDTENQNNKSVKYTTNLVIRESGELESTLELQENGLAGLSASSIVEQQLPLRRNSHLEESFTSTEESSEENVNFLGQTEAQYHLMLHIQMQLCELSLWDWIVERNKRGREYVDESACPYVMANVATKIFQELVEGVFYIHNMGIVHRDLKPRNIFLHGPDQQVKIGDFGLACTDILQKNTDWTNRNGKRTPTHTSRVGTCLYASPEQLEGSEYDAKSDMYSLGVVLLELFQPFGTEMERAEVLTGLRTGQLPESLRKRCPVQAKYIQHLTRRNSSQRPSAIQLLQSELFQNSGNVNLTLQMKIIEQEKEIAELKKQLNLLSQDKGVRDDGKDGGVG

[12] = biological target: RAC-beta serine/threonine-protein kinase (Homo sapiens) (UniProt P31751); test: Binding affinity to wild-type human partial length AKT2 expressed in bacterial expression system assessed as remaining unbound target protein level at 1000 nM by Kinomescan method relative to control; how it was run: as §2
[13] = biological target: Receptor tyrosine-protein kinase erbB-3 (Homo sapiens) (UniProt P21860); test: Binding affinity to wild-type human partial length ERBB3 (G684 to A987 residues) expressed in mammalian expression system assessed as remaining unbound target protein level at 1000 nM by Kinomescan method relative to control; how it was run: as §3
[14] = biological target: Calcium/calmodulin-dependent protein kinase type 1B (Homo sapiens) (UniProt Q6P2M8); test: Binding affinity to wild-type human partial length CAMK1B (W9 to A311 residues) expressed in mammalian expression system assessed as remaining unbound target protein level at 1000 nM by Kinomescan method relative to control; how it was run: as §2
[15] = biological target: Serine/threonine-protein kinase MARK2 (Homo sapiens) (UniProt Q7KZI7); test: Binding affinity to wild-type human partial length MARK2 (M1 to R450 residues) expressed in bacterial expression system assessed as remaining unbound target protein level at 1000 nM by Kinomescan method relative to control
Serine/threonine-protein kinase MARK2 (Homo sapiens), sequence (Q7KZI7 whole entry, the tested form may be a part): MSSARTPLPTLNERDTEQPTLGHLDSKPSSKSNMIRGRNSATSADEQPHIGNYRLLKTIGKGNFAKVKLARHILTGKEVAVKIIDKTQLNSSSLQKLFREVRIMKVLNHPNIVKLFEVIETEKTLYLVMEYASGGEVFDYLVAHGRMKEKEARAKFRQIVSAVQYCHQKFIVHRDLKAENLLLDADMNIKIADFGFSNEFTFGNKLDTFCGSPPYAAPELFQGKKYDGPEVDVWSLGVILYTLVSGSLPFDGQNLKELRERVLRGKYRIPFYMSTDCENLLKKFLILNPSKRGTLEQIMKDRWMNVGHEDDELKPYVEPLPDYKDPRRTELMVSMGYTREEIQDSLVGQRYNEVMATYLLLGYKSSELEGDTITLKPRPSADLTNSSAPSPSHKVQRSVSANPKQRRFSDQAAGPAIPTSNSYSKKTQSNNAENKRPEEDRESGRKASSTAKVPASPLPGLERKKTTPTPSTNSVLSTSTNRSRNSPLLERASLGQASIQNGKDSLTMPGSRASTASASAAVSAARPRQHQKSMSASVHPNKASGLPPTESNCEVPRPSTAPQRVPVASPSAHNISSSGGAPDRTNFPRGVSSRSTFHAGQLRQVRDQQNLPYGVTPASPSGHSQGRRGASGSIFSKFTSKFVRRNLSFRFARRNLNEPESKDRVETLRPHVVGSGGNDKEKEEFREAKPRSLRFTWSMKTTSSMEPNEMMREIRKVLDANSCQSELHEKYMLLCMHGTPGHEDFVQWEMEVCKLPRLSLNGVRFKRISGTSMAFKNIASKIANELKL

[16] = biological target: Mitogen-activated protein kinase kinase kinase 5 (Homo sapiens) (UniProt Q99683); test: Binding affinity to wild-type human partial length ASK1 (E648 to S964 residues) expressed in bacterial expression system assessed as remaining unbound target protein level at 1000 nM by Kinomescan method relative to control
How it was run: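 KINOMEscan competition binding profile across a panel of 468 kinases and mutants, with the inhibitor tested at a single concentration of 1 μM. Binding is reported as percent of control, meaning signal relative to a DMSO control.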

[17] = biological target: cGMP-dependent protein kinase 1 (Homo sapiens) (UniProt Q13976); test: Binding affinity to wild-type human partial length PRKG1 (L339 to F686 residues) expressed in bacterial expression system assessed as remaining unbound target protein level at 1000 nM by Kinomescan method relative to control
cGMP-dependent protein kinase 1 (Homo sapiens), sequence (Q13976 whole entry, the tested form may be a part): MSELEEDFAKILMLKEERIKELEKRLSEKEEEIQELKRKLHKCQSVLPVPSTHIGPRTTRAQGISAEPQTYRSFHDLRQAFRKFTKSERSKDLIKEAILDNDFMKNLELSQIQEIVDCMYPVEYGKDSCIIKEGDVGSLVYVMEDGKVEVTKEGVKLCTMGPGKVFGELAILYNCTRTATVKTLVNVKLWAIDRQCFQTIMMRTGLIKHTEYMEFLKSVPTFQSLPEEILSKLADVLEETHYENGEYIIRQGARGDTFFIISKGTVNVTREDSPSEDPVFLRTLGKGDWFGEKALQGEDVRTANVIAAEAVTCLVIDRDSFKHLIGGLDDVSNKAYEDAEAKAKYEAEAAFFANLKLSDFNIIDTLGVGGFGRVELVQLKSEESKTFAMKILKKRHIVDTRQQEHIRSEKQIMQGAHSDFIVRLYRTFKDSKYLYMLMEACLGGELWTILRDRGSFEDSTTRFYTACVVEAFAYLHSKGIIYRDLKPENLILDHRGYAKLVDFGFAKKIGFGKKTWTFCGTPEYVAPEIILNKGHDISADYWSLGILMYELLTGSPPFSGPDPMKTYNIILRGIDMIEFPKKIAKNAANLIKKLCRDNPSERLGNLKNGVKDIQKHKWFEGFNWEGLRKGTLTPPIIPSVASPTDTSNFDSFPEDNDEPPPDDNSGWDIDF

[18] = biological target: Cyclin-dependent kinase-like 1 (Homo sapiens) (UniProt Q00532); test: Binding affinity to wild-type human full length CDKL1 (M1 to I358 residues) expressed in mammalian expression system assessed as remaining unbound target protein level at 1000 nM by Kinomescan method relative to control; how it was run: as §1
[19] = biological target: SRSF protein kinase 3 (Homo sapiens) (UniProt Q9UPE1); test: Binding affinity to wild-type human partial length SRPK3 (P41 to P567 residues) expressed in bacterial expression system assessed as remaining unbound target protein level at 1000 nM by Kinomescan method relative to control
SRSF protein kinase 3 (Homo sapiens), sequence (Q9UPE1 whole entry, the tested form may be a part): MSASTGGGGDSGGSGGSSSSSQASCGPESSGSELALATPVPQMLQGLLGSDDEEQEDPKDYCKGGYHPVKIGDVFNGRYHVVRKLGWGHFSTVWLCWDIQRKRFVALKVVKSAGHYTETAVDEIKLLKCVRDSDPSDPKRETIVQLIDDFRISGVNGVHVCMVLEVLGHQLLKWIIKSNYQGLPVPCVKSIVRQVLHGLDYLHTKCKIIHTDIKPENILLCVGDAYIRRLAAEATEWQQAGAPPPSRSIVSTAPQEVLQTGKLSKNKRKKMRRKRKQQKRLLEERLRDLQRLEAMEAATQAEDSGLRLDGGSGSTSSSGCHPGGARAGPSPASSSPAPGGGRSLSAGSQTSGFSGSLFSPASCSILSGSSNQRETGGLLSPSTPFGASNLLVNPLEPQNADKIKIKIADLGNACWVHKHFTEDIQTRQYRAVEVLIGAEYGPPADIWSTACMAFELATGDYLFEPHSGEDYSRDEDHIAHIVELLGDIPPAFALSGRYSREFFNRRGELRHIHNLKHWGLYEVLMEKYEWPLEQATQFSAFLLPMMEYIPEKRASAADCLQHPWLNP

[20] = biological target: Platelet-derived growth factor receptor beta (Homo sapiens) (UniProt P09619); test: Binding affinity to wild-type human partial length PDGFRB (V582 to Y1009 residues) expressed in bacterial expression system assessed as remaining unbound target protein level at 1000 nM by Kinomescan method relative to control; how it was run: as §3
Platelet-derived growth factor receptor beta (Homo sapiens), sequence (P09619 whole entry, the tested form may be a part): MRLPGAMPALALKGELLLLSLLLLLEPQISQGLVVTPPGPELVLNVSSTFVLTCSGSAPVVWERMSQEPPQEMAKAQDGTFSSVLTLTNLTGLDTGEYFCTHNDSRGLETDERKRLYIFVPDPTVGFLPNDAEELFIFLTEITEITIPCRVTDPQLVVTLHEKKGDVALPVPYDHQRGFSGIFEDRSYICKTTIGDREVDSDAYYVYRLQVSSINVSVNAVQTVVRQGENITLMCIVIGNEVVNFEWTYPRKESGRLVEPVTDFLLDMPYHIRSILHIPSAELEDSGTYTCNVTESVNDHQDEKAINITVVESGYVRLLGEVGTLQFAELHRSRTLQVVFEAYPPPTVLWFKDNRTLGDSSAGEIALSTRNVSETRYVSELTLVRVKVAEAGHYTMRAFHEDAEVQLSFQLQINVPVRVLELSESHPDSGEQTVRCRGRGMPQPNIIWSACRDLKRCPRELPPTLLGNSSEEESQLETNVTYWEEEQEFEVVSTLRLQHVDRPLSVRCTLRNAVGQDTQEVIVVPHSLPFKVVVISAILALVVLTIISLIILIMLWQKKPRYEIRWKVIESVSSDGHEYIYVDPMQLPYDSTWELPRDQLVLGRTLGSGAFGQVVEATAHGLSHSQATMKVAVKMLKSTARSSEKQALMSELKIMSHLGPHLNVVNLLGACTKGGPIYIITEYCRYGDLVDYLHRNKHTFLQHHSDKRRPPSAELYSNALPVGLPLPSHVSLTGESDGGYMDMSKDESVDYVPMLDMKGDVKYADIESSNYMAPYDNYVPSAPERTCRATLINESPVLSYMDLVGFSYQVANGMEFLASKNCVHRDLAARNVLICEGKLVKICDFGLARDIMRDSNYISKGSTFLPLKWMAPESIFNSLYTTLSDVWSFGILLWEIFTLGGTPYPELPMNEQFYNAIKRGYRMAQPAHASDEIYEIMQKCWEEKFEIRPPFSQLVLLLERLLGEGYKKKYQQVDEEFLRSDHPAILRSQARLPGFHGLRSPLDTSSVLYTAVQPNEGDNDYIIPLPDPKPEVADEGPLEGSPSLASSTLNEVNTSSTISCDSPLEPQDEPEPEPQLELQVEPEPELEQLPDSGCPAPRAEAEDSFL

COCCN[C@H]1CC[C@H](Nc2cc(-c3csc(NCC4(C#N)CCOCC4)n3)c(Cl)cn2)CC1 showed an Activity [1] of 100%, an Activity [2] of 75% and an Activity [3] of 57%. The IC50 [4] was 2860 nM, the Activity [5] was 98% and the Activity [6] was “inactive”. The Activity [7] was 100%, the Activity [8] was 95% and the Activity [9] was 63%. For the same molecule, the Activity [10] was 100%, the Activity [11] was 97% and the Activity [12] was 88%. For the same molecule, the Activity [13] was 93%, the Activity [14] was 97% and the Activity [15] was 100%. The Activity [16] was 77%, the Activity [17] was 100% and the Activity [18] was 96%. It also gave an Activity [19] of 98% and an Activity [20] of 91%.
